Experimental data reported in the array DNA melting data of Ke et al. (doi:10.1101/2024.01.08.574731).

Experiments:
[1] = folding enthalpy; higher = less favourable; fluorescence melt of hairpins on a sequencing array, two-state fit; details: sodium 0.088 M
Method in brief: (§1)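 Folding enthalpy and melting temperature come from bootstrapped two-state fits to Cy3 fluorescence of library hairpins carrying annealed Cy3 and quencher oligos on a sequenced MiSeq flow cell. Imaging was done in 50 mM Na-HEPES pH 8.0, 25 mM NaCl, stepping by 2.5 °C up to 60 °C, and signals were normalised to pre-quench Cy3 and to control constructs. Results of four replicates were combined by inverse variance, and fitted temperatures were raised by 9.35 °C to match UV melts.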

[2] = melting temperature; fluorescence melt of hairpins on a sequencing array, two-state fit, raised by 9.35 °C to match UV melts; details: sodium 0.088 M
Method in brief: as §1

## GCCGTGGGAAACCACAGC ((.((((....)))).))
[1]
  folding enthalpy: -18.6 kcal/mol
[2]
  Tm: 49.4 °C

## GCCGTTCGAAAGAAGGC (((.(((....))))))
[1]
  folding enthalpy: -30.4 kcal/mol
[2]
  Tm: 50.4 °C

## GCCGTTGGAAACGACGGC (((((.(....).)))))
[1]
  folding enthalpy: -38 kcal/mol
[2]
  Tm: 66.1 °C

## GCCTAACGAAAGTTCGGC (((.(((....))).)))
[1]
  folding enthalpy: -34.8 kcal/mol
[2]
  Tm: 52.4 °C

## GCCTAAGGAAACCTAGGC (((((.(....).)))))
[1]
  folding enthalpy: -39.3 kcal/mol
[2]
  Tm: 44.9 °C

## GCCTAAGGAAACTCAGGC ((((.((....)).))))
[1]
  folding enthalpy: -31.3 kcal/mol
[2]
  Tm: 35.6 °C

## GCCTACCGAAAGGTTGGC (((.(((....))).)))
[1]
  folding enthalpy: -35.4 kcal/mol
[2]
  Tm: 62.5 °C

## GCCTACGAAAGTAACGGC ((((((....)))..)))
[1]
  folding enthalpy: -26.5 kcal/mol
[2]
  Tm: 44 °C

## GCCTACGAAAGTAAGGC ((((((....))).)))
[1]
  folding enthalpy: -31.3 kcal/mol
[2]
  Tm: 56.9 °C

## GCCTACGAAAGTAGGGGC ((((((....)))..)))
[1]
  folding enthalpy: -14.4 kcal/mol
[2]
  Tm: 61.3 °C

## GCCTACGAAAGTATGGC ((((((....))).)))
[1]
  folding enthalpy: -24.6 kcal/mol
[2]
  Tm: 52.3 °C

## GCCTACTCGAAAGAGGGC (((..(((....))))))
[1]
  folding enthalpy: -26.4 kcal/mol
[2]
  Tm: 44.1 °C

## GCCTAGCGAAAGCAACGC ((.(.((....)).).))
[1]
  folding enthalpy: -8.35 kcal/mol
[2]
  Tm: 23.8 °C

## GCCTAGCGAAAGCGGGGC (((..((....))..)))
[1]
  folding enthalpy: -22.3 kcal/mol
[2]
  Tm: 65.9 °C

## GCCTAGCGAAAGCGTGGC (((..((....))..)))
[1]
  folding enthalpy: -30.2 kcal/mol
[2]
  Tm: 64.5 °C

## GCCTAGCGAAAGCTACGC ((.((((....)))).))
[1]
  folding enthalpy: -19 kcal/mol
[2]
  Tm: 41.8 °C

## GCCTAGCGAAAGCTCGGC (((.(((....))).)))
[1]
  folding enthalpy: -39.4 kcal/mol
[2]
  Tm: 56.8 °C

## GCCTAGGAAACTAGGC ((((((....))))))
[1]
  folding enthalpy: -36.2 kcal/mol
[2]
  Tm: 58.7 °C

## GCCTATCGAAAGATCGGC (((.(((....))).)))
[1]
  folding enthalpy: -41.7 kcal/mol
[2]
  Tm: 49 °C

## GCCTATCGAAAGATGGC (((.(((....))))))
[1]
  folding enthalpy: -30.9 kcal/mol
[2]
  Tm: 50.9 °C

## GCCTATCGAAAGATTGGC (((.(((....))).)))
[1]
  folding enthalpy: -35.2 kcal/mol
[2]
  Tm: 53.4 °C

## GCCTATGCGAAAGCAGGC (((..(((....))))))
[1]
  folding enthalpy: -23.1 kcal/mol
[2]
  Tm: 54 °C

## GCCTCACGAAAGTGTGGC (((.(((....))).)))
[1]
  folding enthalpy: -43.5 kcal/mol
[2]
  Tm: 63.5 °C

## GCCTCAGAAATGAGGC ((((((....))))))
[1]
  folding enthalpy: -30.8 kcal/mol
[2]
  Tm: 62.5 °C

## GCCTCCGAAAGGAAAGGC ((((((....)))..)))
[1]
  folding enthalpy: -29.6 kcal/mol
[2]
  Tm: 53 °C

## GCCTCCGAAAGGAGCGGC ((((((....)))..)))
[1]
  folding enthalpy: -15.6 kcal/mol
[2]
  Tm: 52.3 °C

## GCCTCCGGAAACAGAGGC (((((.(....).)))))
[1]
  folding enthalpy: -36.5 kcal/mol
[2]
  Tm: 48.7 °C

## GCCTCGACGAAAGTCGGC (((..(((....))))))
[1]
  folding enthalpy: -6.95 kcal/mol
[2]
  Tm: 52.1 °C

## GCCTCGCGAAAGCGGAGC ((..(((....)))..))
[1]
  folding enthalpy: -13.7 kcal/mol
[2]
  Tm: 50.9 °C

## GCCTCGCGAAAGCGGGC (((.(((....))))))
[1]
  folding enthalpy: -16.4 kcal/mol
[2]
  Tm: 67.7 °C

## GCCTCGCGAAAGCGTCGC ((..(((....)))..))
[1]
  folding enthalpy: -12.2 kcal/mol
[2]
  Tm: 43.1 °C

## GCCTCTCGAAAGAGTGGC (((.(((....))).)))
[1]
  folding enthalpy: -41.8 kcal/mol
[2]
  Tm: 57.4 °C

## GCCTCTGCGAAAGCAGGC (((..(((....))))))
[1]
  folding enthalpy: -8.17 kcal/mol
[2]
  Tm: 50 °C

## GCCTCTGGAAACAAAGGC ((((.((....)).))))
[1]
  folding enthalpy: -26.1 kcal/mol
[2]
  Tm: 36.1 °C

## GCCTCTGGAAACAGAGAC (.(((((....))))).)
[1]
  folding enthalpy: -18.7 kcal/mol
[2]
  Tm: 40.1 °C

## GCCTGACGAAAGTCTGGC (((.(((....))).)))
[1]
  folding enthalpy: -37.2 kcal/mol
[2]
  Tm: 67.5 °C

## GCCTGAGCGAAAGCTGGC (((..(((....))))))
[1]
  folding enthalpy: -25.7 kcal/mol
[2]
  Tm: 52.6 °C

## GCCTGAGGAAACCCAGGC (((((.(....).)))))
[1]
  folding enthalpy: -36.5 kcal/mol
[2]
  Tm: 53.2 °C

## GCCTGCACGAAAGTGGGC (((..(((....))))))
[1]
  folding enthalpy: -20.3 kcal/mol
[2]
  Tm: 47.3 °C

## GCCTGCGAAAGCACGGGC ((((((....)))..)))
[1]
  folding enthalpy: -22.4 kcal/mol
[2]
  Tm: 53 °C

## GCCTGCGAAAGCACTGGC ((((((....)))..)))
[1]
  folding enthalpy: -20 kcal/mol
[2]
  Tm: 49.9 °C

## GCCTGCGAAAGCAGAGGC ((((((....)))..)))
[1]
  folding enthalpy: -17.6 kcal/mol
[2]
  Tm: 60.1 °C

## GCCTGCGAAAGCAGCGGC ((((((....)))..)))
[1]
  folding enthalpy: -14 kcal/mol
[2]
  Tm: 61.6 °C

## GCCTGCGAAAGCATGGC ((((((....))).)))
[1]
  folding enthalpy: -30.8 kcal/mol
[2]
  Tm: 65.8 °C

## GCCTGCGAAAGCATGGGC ((((((....)))..)))
[1]
  folding enthalpy: -21.4 kcal/mol
[2]
  Tm: 56.7 °C

## GCCTGCGCGAAAGCGGGC (((..(((....))))))
[1]
  folding enthalpy: -15.4 kcal/mol
[2]
  Tm: 55.5 °C
